Measurements: the M2OR odorant receptor database
Substitutions are numbered along the chain they refer to.

What was measured:
Conditions in all cases: stereoisomer not certain
[1] = system: T1, OR5H2
T1 sequence (whole entry): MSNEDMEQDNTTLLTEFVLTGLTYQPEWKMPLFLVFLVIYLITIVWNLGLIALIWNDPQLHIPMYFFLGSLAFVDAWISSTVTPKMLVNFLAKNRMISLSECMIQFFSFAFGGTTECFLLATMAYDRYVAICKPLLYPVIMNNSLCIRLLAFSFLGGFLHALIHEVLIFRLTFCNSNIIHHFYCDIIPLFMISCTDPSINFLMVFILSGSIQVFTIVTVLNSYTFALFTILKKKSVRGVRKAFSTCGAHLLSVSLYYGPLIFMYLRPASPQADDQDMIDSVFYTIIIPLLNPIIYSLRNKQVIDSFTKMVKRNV
In short: (§1)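 Transient luciferase assays in mammalian cell lines were common, though methods varied by source. The values come from published papers and their supplementary material, with extra details from the original authors when needed. Responsive refers to a measured signal the original authors judged statistically different from baseline, and non-responsive (inactive) to the remainder.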

[2] = biological target: T2, OR5H6 (Homo sapiens) (UniProt Q8NGV6)
T2 sequence (whole entry): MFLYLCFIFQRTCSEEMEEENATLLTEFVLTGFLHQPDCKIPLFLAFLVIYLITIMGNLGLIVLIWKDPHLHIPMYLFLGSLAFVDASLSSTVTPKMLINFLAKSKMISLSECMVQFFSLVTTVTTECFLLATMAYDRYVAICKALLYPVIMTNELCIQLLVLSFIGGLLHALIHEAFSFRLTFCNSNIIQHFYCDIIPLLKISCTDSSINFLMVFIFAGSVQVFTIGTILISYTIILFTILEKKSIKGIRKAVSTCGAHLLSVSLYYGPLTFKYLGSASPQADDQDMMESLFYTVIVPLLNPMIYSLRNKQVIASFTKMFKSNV
In short: as §1

[3] = biological target: OR5H8 (Homo sapiens) (UniProt P0DN80)
Sequence of OR5H8 (Homo sapiens) (P0DN80 whole entry): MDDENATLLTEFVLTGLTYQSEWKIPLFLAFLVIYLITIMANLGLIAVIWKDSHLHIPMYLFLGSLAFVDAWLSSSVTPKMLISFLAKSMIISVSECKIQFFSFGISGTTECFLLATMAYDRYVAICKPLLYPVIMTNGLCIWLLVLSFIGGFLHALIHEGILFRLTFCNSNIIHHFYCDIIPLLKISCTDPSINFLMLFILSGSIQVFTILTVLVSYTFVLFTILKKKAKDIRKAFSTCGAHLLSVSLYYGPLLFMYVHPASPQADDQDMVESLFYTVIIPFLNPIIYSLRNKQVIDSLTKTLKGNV
In short: as §1

[4] = biological target: T3, OR5I1 (Homo sapiens) (UniProt Q13606)
T3 sequence (whole entry): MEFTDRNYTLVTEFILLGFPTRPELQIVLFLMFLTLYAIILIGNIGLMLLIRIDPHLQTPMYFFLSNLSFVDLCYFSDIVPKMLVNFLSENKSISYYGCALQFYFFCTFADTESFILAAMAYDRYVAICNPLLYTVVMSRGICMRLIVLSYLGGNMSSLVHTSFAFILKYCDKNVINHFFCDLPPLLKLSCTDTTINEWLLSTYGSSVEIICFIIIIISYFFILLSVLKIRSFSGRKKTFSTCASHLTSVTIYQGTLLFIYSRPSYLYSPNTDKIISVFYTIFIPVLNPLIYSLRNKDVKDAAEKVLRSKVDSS
In short: as §1

[5] = biological target: T4, OR5J2 (Homo sapiens) (UniProt Q8NH18)
T4 sequence (whole entry): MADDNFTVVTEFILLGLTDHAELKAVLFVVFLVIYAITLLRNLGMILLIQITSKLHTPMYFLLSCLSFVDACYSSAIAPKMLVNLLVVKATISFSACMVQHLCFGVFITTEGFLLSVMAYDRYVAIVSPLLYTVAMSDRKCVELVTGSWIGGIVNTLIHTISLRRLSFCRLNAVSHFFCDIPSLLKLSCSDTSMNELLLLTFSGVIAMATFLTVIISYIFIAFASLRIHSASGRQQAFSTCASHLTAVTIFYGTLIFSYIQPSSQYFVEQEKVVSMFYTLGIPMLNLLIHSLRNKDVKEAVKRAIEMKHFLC
In short: as §1

[6] = biological target: T5, OR5K2 (Homo sapiens) (UniProt Q8NHB8)
T5 sequence (whole entry): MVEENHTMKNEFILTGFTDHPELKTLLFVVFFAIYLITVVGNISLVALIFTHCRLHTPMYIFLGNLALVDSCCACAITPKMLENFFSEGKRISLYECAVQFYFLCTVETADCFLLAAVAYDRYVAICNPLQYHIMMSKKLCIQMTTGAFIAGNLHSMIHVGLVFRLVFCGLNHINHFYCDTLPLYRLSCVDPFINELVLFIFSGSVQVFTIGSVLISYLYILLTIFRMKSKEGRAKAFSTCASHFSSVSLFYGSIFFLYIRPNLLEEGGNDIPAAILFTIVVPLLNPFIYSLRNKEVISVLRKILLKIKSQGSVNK
In short: as §1

[7] = biological target: T6, OR5K3 (Homo sapiens) (UniProt A6NET4)
T6 sequence (whole entry): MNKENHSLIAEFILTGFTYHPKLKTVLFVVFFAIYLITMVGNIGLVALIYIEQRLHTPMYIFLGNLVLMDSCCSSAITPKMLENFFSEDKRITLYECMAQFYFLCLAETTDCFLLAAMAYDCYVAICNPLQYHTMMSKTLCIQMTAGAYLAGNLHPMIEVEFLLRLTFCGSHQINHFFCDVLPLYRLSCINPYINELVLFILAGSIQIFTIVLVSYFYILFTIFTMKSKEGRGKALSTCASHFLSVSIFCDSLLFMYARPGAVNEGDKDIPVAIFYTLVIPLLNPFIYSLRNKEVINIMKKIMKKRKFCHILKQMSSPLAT
In short: as §1

[8] = biological target: T7, OR5K4 (Homo sapiens) (UniProt A6NMS3)
T7 sequence (whole entry): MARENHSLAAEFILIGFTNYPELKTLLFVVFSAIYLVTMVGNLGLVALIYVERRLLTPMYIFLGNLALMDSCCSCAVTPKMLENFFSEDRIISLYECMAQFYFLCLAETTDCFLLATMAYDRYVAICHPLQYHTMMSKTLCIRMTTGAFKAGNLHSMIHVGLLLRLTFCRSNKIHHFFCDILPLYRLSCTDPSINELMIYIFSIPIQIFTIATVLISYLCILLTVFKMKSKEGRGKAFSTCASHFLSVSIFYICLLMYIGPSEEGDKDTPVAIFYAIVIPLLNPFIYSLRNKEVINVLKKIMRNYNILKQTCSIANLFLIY
In short: as §1

[9] = biological target: T8, OR5L1 (Homo sapiens) (UniProt Q8NGL2)
T8 sequence (whole entry): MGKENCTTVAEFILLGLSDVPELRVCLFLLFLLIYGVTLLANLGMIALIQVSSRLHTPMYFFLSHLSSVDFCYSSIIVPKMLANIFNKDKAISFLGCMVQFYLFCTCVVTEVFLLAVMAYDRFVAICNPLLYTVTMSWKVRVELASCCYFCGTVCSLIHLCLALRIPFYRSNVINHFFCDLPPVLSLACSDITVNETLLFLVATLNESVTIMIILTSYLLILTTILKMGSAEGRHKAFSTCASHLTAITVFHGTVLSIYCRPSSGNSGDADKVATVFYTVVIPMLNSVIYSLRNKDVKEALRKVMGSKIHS
In short: as §1

[10] = biological target: T9, OR5M1 (Homo sapiens) (UniProt Q8NGP8)
T9 sequence (whole entry): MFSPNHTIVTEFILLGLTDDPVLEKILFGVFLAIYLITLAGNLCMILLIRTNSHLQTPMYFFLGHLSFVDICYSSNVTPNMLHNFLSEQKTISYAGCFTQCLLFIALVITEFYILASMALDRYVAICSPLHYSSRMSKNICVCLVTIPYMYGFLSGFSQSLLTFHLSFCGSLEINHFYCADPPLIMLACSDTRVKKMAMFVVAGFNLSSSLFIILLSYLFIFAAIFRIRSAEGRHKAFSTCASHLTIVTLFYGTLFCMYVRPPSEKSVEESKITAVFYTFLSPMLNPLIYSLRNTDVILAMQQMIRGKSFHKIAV
In short: as §1

[11] = biological target: T10, OR5M10 (Homo sapiens) (UniProt Q6IEU7)
T10 sequence (whole entry): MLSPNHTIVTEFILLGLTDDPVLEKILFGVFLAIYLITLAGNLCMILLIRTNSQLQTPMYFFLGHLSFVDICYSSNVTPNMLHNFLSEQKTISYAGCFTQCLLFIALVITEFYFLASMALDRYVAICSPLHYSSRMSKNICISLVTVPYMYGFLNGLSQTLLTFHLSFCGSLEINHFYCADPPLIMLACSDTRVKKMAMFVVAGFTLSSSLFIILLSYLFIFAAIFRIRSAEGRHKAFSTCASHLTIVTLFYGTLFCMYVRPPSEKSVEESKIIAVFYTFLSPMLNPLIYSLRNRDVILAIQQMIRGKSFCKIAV
In short: as §1

[12] = biological target: T11, OR5M11 (Homo sapiens) (UniProt Q96RB7)
T11 sequence (whole entry): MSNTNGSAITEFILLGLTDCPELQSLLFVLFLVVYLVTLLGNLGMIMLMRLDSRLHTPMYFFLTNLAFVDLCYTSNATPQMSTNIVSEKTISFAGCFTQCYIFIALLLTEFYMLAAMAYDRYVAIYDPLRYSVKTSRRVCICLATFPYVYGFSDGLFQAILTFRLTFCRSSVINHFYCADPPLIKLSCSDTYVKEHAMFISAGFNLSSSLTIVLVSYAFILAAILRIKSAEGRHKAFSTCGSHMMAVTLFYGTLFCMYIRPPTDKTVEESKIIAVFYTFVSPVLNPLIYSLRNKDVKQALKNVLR
In short: as §1

[13] = biological target: T12, OR5M3 (Homo sapiens) (UniProt Q8NGP4)
T12 sequence (whole entry): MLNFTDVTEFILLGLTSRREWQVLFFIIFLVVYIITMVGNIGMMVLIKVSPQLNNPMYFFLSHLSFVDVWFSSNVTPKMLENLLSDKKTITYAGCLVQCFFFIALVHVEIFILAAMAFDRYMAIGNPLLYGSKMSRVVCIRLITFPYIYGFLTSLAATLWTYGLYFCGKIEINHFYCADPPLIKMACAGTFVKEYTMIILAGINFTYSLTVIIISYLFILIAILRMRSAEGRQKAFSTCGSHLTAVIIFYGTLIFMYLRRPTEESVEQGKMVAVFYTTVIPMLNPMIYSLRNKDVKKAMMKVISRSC
In short: as §1

[14] = biological target: T13, OR5K1 (Homo sapiens) (UniProt Q8NHB7)
T13 sequence (whole entry): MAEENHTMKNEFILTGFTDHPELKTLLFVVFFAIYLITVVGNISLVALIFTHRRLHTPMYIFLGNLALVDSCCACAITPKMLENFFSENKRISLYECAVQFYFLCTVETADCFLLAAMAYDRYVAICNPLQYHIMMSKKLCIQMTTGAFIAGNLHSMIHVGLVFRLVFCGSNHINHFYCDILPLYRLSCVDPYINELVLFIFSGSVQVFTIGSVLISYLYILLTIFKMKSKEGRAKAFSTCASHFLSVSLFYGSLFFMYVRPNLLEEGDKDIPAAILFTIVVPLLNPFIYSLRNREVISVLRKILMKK
In short: as §1

[15] = system: T14, OR5K2 L197M
T14 sequence (whole entry): T5 sequence (whole entry) with L197M
In short: as §1

[16] = biological target: T15, OR5L2 (Homo sapiens) (UniProt Q8NGL0)
T15 sequence (whole entry): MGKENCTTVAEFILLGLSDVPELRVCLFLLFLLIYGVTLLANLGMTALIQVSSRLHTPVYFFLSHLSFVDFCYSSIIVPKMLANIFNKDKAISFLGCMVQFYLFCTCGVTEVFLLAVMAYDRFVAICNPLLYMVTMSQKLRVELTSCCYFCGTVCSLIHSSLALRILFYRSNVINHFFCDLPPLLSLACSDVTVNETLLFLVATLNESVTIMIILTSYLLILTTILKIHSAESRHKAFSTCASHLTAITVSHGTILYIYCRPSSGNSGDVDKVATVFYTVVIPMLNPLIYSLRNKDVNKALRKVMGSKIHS
In short: as §1

[17] = system: T16, OR5M1 T295R M301I
T16 sequence (whole entry): T9 sequence (whole entry) with T295R, M301I
In short: as §1

[18] = system: T17, OR5M3 N3Y A156T
T17 sequence (whole entry): T12 sequence (whole entry) with N3Y, A156T
In short: as §1

[19] = system: T18, OR5H1
T18 sequence (whole entry): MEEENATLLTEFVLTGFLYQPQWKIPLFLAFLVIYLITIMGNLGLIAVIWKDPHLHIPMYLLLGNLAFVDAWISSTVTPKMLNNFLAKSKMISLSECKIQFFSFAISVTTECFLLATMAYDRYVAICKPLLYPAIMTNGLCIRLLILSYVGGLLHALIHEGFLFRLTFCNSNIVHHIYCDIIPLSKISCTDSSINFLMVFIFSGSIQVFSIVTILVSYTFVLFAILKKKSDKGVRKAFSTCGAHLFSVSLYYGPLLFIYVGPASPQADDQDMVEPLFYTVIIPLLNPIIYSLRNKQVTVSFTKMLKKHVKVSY
In short: as §1

Measured: odorant receptor agonist call

CC1CCCCCCCCCCCCC(=O)C1 (stereo not given)
not listed: [14] | [15] | [16] | [17] | [18] | [19]
inactive: all other assays above

CCCCCCC=CCCC=O
not listed: [3] | [19]
inactive: all other assays above

CC1=NC(C)C(C)S1 (stereo not given)
active: [14]
not listed: [3]
inactive: all other assays above

Cc1nccnc1C
active: [14]
inactive: [6] | [7] | [8]

CCC(S)C(C)CO (stereo not given)
not listed: [3] | [4] | [15] | [17] | [18] | [19]
inactive: all other assays above
